46 molecules from ChEMBL document CHEMBL1148398, “Design, synthesis, and biological evaluation of thio-containing compounds with serum HDL-cholesterol-elevating properties” (2004) can be followed below.

What all share (type): functional
In experiment [1] the test system is Rattus norvegicus. Description: Percent change in total plasma cholesterol in hypercholesterolemic rats dosed at 100 mg/kg/day for 8 days.
Experiment [2] deals with Rattus norvegicus. The experiment is described as follows: Percent change in high-density lipoprotein cholesterol in hypercholesterolemic rats dosed at 100 mg/kg/day for 8 days.
Experiment [3] relates to Rattus norvegicus. The experiment is described as follows: Percent change in triglycerides in hypercholesterolemic rats at a dose of 100 mg/kg/day for 8 days.
In experiment [4] the test system is Rattus norvegicus. Description: Percent change in total plasma cholesterol following oral administration of compound in normal chow-fed rats at 100 mg/kg/day for 4 days. A digest of the protocol:
(§1)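 Chow-fed male Sprague–Dawley CD rats, 60–80 g, gavaged 100 mg/kg/day for 4 days in 1.3% Tween 80/0.25% CMC. Fasted overnight, bled 24 h after the last dose. Total cholesterol and glycerol-blanked triglycerides read enzymatically; lipoproteins by FPLC with cholesterol per fraction. % change versus control; six per group, p < 0.05.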

In experiment [5] the test system is Rattus norvegicus. Description: Percent change in high-density lipoprotein cholesterol following oral administration of compound in normal chow-fed rats at 100 mg/kg/day for 4 days. In short, it runs like this:
as §1

Experiment [6] deals with Rattus norvegicus. The experiment is described as follows: Percent change in low-density lipoprotein cholesterol following oral administration of compound in normal chow-fed rats at 100 mg/kg/day for 4 days. A digest of the protocol:
as §1

Experiment [7] relates to Rattus norvegicus. Description: Percent change in very low-density lipoprotein cholesterol following oral administration of compound in normal chow-fed rats at 100 mg/kg/day for 4 days. A digest of the protocol:
as §1

Experiment [8] deals with Rattus norvegicus. Description: Percent change in triglycerides following oral administration of compound in normal chow-fed rats at 100 mg/kg/day for 4 days. A digest of the protocol: as §1

As to `CN1CC(=O)N(Cc2ccccc2Cl)C1=S`, the Change in the experiment with Rattus norvegicus [1] is given as 14%; with Rattus norvegicus [2], 23%; with Rattus norvegicus [3], 11%.

For the molecule `CN1CC(=O)N(c2ccccc2)C1=S`, the Change came to 25% with Rattus norvegicus [1], 66% in the experiment with Rattus norvegicus [2] and 10% in the experiment on Rattus norvegicus [3].

`CCN1CCC(=O)N(c2ccccc2F)C1=S`: the Change in the experiment with Rattus norvegicus [4] is on record as 48.7%; in the experiment on Rattus norvegicus [1], 21%; with Rattus norvegicus [5], 55.3%; with Rattus norvegicus [2], 72%; with Rattus norvegicus [6], -4%; in the experiment with Rattus norvegicus [3] it was -26%. For the same molecule, the results for the Change in the experiment on Rattus norvegicus [7] and with Rattus norvegicus [8] were 20.1% and -4%, respectively.

On to `CCN1CC(=O)N(CCc2ccccc2)C1=S`, for which the Change in the experiment on Rattus norvegicus [1] was -14%; in the experiment on Rattus norvegicus [2] it was 30%; with Rattus norvegicus [3], 6%.

Regarding `CCN1C(=S)N(c2c(Cl)cccc2Cl)C(=O)C1c1ccccc1` (configuration not stated), the Change in the experiment on Rattus norvegicus [1] is 18%; in the experiment with Rattus norvegicus [2] it was 39%; in the experiment with Rattus norvegicus [3], 25%.

Turning to `CCc1cccc(C(C)C)c1N1C(=O)CCN(CC)C1=S`, the Change with Rattus norvegicus [1] is listed as 2%; with Rattus norvegicus [2], 34%; in the experiment on Rattus norvegicus [3] it was -11%.

As for `CN1CC(=O)N(c2c(Cl)cccc2Cl)C1=S`, the Change is reported as 83.9% in the experiment with Rattus norvegicus [4]; 4.6% in the experiment with Rattus norvegicus [1]; 109.3% with Rattus norvegicus [5]; 92% with Rattus norvegicus [2]; 39.6% in the experiment with Rattus norvegicus [6]; -43% in the experiment with Rattus norvegicus [3]. For the same molecule, the Change in the experiment with Rattus norvegicus [7] was -3.3%; with Rattus norvegicus [8] it was -33.3%.

For the molecule `Cc1ccc(Cl)cc1N1C(=O)CON(C)C1=S`, the Change is listed as 85.7% in the experiment on Rattus norvegicus [4]; 5.7% in the experiment with Rattus norvegicus [1]; 83.5% in the experiment with Rattus norvegicus [5]; 236% with Rattus norvegicus [2]; 29.9% with Rattus norvegicus [6]; -10% with Rattus norvegicus [3]. Also, the Change in the experiment on Rattus norvegicus [7] was 23.1%; in the experiment with Rattus norvegicus [8], -26.2%.

Take `C=CCN1CC(=O)N(c2c(C)cccc2C)C1=S`: the Change in the experiment with Rattus norvegicus [4] is reported as 86%; in the experiment on Rattus norvegicus [1], -5%; with Rattus norvegicus [5], 120.4%; with Rattus norvegicus [2] it was 177%; in the experiment with Rattus norvegicus [6], -18.8%; in the experiment with Rattus norvegicus [3], -45%. In addition, the Change in the experiment with Rattus norvegicus [7] is given as -45.8%; in the experiment with Rattus norvegicus [8], -29.9%.

Turning to `CCN1C(=S)N(CC(C)C)C(=O)C1c1ccccc1` (configuration not stated), the Change in the experiment with Rattus norvegicus [4] is -8.4%; in the experiment on Rattus norvegicus [1], 7%; in the experiment with Rattus norvegicus [5] it was -3.1%; in the experiment on Rattus norvegicus [2] it was 156%; in the experiment on Rattus norvegicus [6] it was -9.3%; with Rattus norvegicus [3], 92%. Also, the Change with Rattus norvegicus [7] is given as 33.3%; with Rattus norvegicus [8], -1.6%.

As to `CCN1CC(=O)N(C2CCCCC2)C1=S`, the Change in the experiment with Rattus norvegicus [1] was -7.4%; in the experiment on Rattus norvegicus [2], 5.4%; in the experiment with Rattus norvegicus [3] it was 28%.

Consider `CCN1C(=S)N(c2cc(Cl)ccc2C)C(=O)C1(C)C`, for which the figures for the Change in the experiment with Rattus norvegicus [1], with Rattus norvegicus [2] and with Rattus norvegicus [3] were 0%, -9% and 15%, respectively.

`CCCCN1CC(=O)N(c2c(C)cccc2Cl)C1=S`: the Change with Rattus norvegicus [1] is on record as 30%; in the experiment with Rattus norvegicus [2] it was 53%; in the experiment on Rattus norvegicus [3], -38%.

`Cc1ccc(CCN2C(=O)CN(C)C2=S)cc1`: the Change was -11% in the experiment with Rattus norvegicus [1], -26.6% with Rattus norvegicus [2] and 27% in the experiment on Rattus norvegicus [3].

As for `Cc1ccc(Cl)cc1N1C(=O)CN(C)C1=O`, the figures for the Change with Rattus norvegicus [1], with Rattus norvegicus [2] and in the experiment with Rattus norvegicus [3] were 37%, -8% and -7%, respectively.

Take `CN1CC(=O)N(CCc2ccc(Cl)cc2)C1=S`: the Change in the experiment on Rattus norvegicus [1] is on record as -10.2%; in the experiment on Rattus norvegicus [2], -15.5%; in the experiment on Rattus norvegicus [3], 24%.

Consider `CCc1cccc(C)c1N1C(=O)CCN(CC)C1=S`, for which the results for the Change with Rattus norvegicus [1], with Rattus norvegicus [2] and in the experiment with Rattus norvegicus [3] were 52%, 60% and 2%, respectively.

`CCN1CC(=O)N(c2ccc(F)cc2)C1=S`: the Change in the experiment with Rattus norvegicus [1] is 78%; in the experiment with Rattus norvegicus [2], 59%; in the experiment with Rattus norvegicus [3], -18%.

For `CCN1C(=S)N(c2cc(Cl)ccc2C)C(=O)C1c1ccccc1` (configuration not stated), the Change is 60% in the experiment with Rattus norvegicus [1], 187% with Rattus norvegicus [2] and 76% with Rattus norvegicus [3].

On to `CCN1CC(=O)N(c2cc(Cl)ccc2OC)C1=S`, for which the figures for the Change in the experiment with Rattus norvegicus [1], in the experiment on Rattus norvegicus [2] and with Rattus norvegicus [3] were 24%, 39% and 51%, respectively.

As to `CCN1CC(=O)N(c2ccc3ccccc3c2)C1=S`, the figures for the Change in the experiment on Rattus norvegicus [1], in the experiment on Rattus norvegicus [2] and in the experiment on Rattus norvegicus [3] were -18.1%, 65% and -33%, respectively.

Regarding `CCN1C(=S)N(c2c(C)cccc2Cl)C(=O)C1(C)C`, the values for the Change in the experiment with Rattus norvegicus [1], in the experiment with Rattus norvegicus [2] and with Rattus norvegicus [3] were 16%, -5% and -22%, respectively.

Take `CN1CC(=O)N(c2cccnc2)C1=S`: the Change is -11.4% with Rattus norvegicus [1], 29% in the experiment on Rattus norvegicus [2] and 150% in the experiment with Rattus norvegicus [3].

Consider `Cc1ccc(Cl)cc1N1C(=O)C(=O)N(C)C1=S`, for which the Change in the experiment with Rattus norvegicus [1] is 44%; in the experiment with Rattus norvegicus [2] it was 196%; with Rattus norvegicus [3], -26%.

In the case of `CCN1C(=S)N(c2ccc(F)cc2)C(=O)C1c1ccccc1` (configuration not stated), the Change in the experiment with Rattus norvegicus [1] is on record as 31%; in the experiment on Rattus norvegicus [2] it was 67%; with Rattus norvegicus [3] it was 35%.

As for `CN1CC(=O)N(CCCCc2ccccc2)C1=S`, the Change was -4.3% in the experiment with Rattus norvegicus [1], -21% in the experiment on Rattus norvegicus [2] and 41% in the experiment on Rattus norvegicus [3].

`CCN1CC(=O)N(c2cc(Cl)ccc2C)C(=S)C1`: the figures for the Change in the experiment with Rattus norvegicus [1], with Rattus norvegicus [2] and with Rattus norvegicus [3] were 28%, 10% and -27%, respectively.

As to `CCN1C(=O)C(=O)N(c2cc(Cl)ccc2C)C1=S`, the Change in the experiment with Rattus norvegicus [4] is 123.4%; in the experiment with Rattus norvegicus [1], 32%; in the experiment on Rattus norvegicus [5] it was 87.6%; in the experiment on Rattus norvegicus [2] it was 242%; in the experiment on Rattus norvegicus [6], 71.9%; with Rattus norvegicus [3] it was -22%. In the experiment with Rattus norvegicus [7], the Change was 67.3%.

Regarding `CCN1CC(=O)N(c2ccc(N(C)C)cc2)C1=S`, the Change in the experiment on Rattus norvegicus [1] is reported as 123%; in the experiment on Rattus norvegicus [2], 49%; in the experiment with Rattus norvegicus [3], -41%.

In the case of `CN1CC(=O)N(CCN2CCCCC2)C1=S`, the figures for the Change in the experiment with Rattus norvegicus [1], in the experiment on Rattus norvegicus [2] and in the experiment on Rattus norvegicus [3] were -3.3%, -40% and 33%, respectively.

Take `CCN1C(=O)C(=O)N(c2ccc(F)cc2)C1=S`: the results for the Change in the experiment on Rattus norvegicus [1], in the experiment with Rattus norvegicus [2] and in the experiment on Rattus norvegicus [3] were 44%, 23% and -48%, respectively.

Consider `CCN1CC(=O)N(c2cc(Cl)ccc2C)/C1=N/C#N`, for which the Change is 15% in the experiment with Rattus norvegicus [1], 17% in the experiment on Rattus norvegicus [2] and -25% in the experiment with Rattus norvegicus [3].

Regarding `CCN1CC(=O)N(CCc2ccc(F)cc2)C1=S`, the Change in the experiment on Rattus norvegicus [1] is reported as -8.8%; in the experiment with Rattus norvegicus [2], 49%; in the experiment with Rattus norvegicus [3] it was -17%.

`CCN1CC(=O)N(c2ccccc2SC)C1=S`: the Change with Rattus norvegicus [1] is recorded as 13%; with Rattus norvegicus [2] it was 60%; with Rattus norvegicus [3] it was -8%.

Take `CCN1CCC(=O)N(c2cc(Cl)ccc2C)C1=S`: the Change with Rattus norvegicus [1] was found to be 53%; with Rattus norvegicus [2], 76%; in the experiment on Rattus norvegicus [3], 44%.

On to `CCN1CCCC(=O)N(c2cc(Cl)ccc2C)C1=S`, for which the Change with Rattus norvegicus [1] was found to be 7%; in the experiment with Rattus norvegicus [2], 50%; in the experiment with Rattus norvegicus [3], 14%.

Regarding `CCN1CC(=O)N(c2cc(C)c(C)cc2C)C1=S`, the values for the Change in the experiment on Rattus norvegicus [1], in the experiment with Rattus norvegicus [2] and in the experiment with Rattus norvegicus [3] were 39%, 112% and -11%, respectively.

With `O=C1CN(Cc2ccccc2)C(=S)N1c1c(Cl)cccc1Cl`, the Change with Rattus norvegicus [1] was 25.3%; in the experiment with Rattus norvegicus [2], -2.2%; in the experiment on Rattus norvegicus [3] it was -54%.

In the case of `CCN1CCC(=O)N(c2c(Cl)cccc2Cl)C1=S`, the results for the Change in the experiment with Rattus norvegicus [1], in the experiment with Rattus norvegicus [2] and in the experiment on Rattus norvegicus [3] were 42%, 16% and -6%, respectively.

For `CCN1C(=S)N(c2c(C)cccc2C)C(=O)C1(C)C`, the results for the Change in the experiment with Rattus norvegicus [1], with Rattus norvegicus [2] and in the experiment with Rattus norvegicus [3] were 13%, -2% and 17%, respectively.

Take `COC(=O)CCN1CC(=O)N(c2ccc(Cl)cc2C)C1=S`: the Change in the experiment with Rattus norvegicus [1] is 14%; in the experiment with Rattus norvegicus [2] it was 27%; in the experiment on Rattus norvegicus [3], -32%.

Consider `Cc1cccc(Cl)c1N1C(=O)CN(c2ccccc2)C1=S`, for which the Change came to 2.2% in the experiment with Rattus norvegicus [1], 39% in the experiment with Rattus norvegicus [2] and 16% with Rattus norvegicus [3].

On to `CCN1C(=S)N(c2c(Cl)cccc2Cl)C(=O)C1(C)C`, for which the results for the Change with Rattus norvegicus [1], with Rattus norvegicus [2] and in the experiment with Rattus norvegicus [3] were -16%, -18% and -19%, respectively.

Turning to `CCN1CCCC(=O)N(c2ccc(Cl)cc2C)C1=S`, the Change in the experiment with Rattus norvegicus [1] is recorded as 58.8%; in the experiment on Rattus norvegicus [2], 15%; with Rattus norvegicus [3], -15%.

`CCN1CCC(=O)N(c2ccc(C)cc2C)C1=S`: the Change with Rattus norvegicus [1] is on record as 27%; with Rattus norvegicus [2], -3%; in the experiment with Rattus norvegicus [3], 2%.

Turning to `CN1CC(=O)N(C(c2ccccc2)c2ccccc2)C1=S`, the values for the Change with Rattus norvegicus [1], with Rattus norvegicus [2] and in the experiment on Rattus norvegicus [3] were 3.4%, 57% and 92%, respectively.
